{"source": "paper PMC7680388", "about": "(Cell chemical biology, 2020)", "molecules": {"B1": {"name": "Rpn13Q337A/Q338A: Rpn13 double mutant defective in Uch37 activation, FLAG-tagged, expressed from plasmid (protein, UniProt Q16186 2-407, looked up, variant Q337A Q338A)", "Proteasomal ubiquitin …": "TTSGALFPSLVPGSRGASNKYLVEFRAGKMSLKGTTVTPDKRKGLVYIQQTDDSLIHFCWKDRTSGNVEDDLIIFPDDCEFKRVPQCPSGRVYVLKFKAGSKRLFFWMQEPKTDQDEEHCRKVNEYLNNPPMPGALGASGSSGHELSALGGEGGLQSLLGNMSHSQLMQLIGPAGLGGLGGLGALTGPGLASLLGSSGPPGSSSSSSSRSQSAAVTPSSTTSSTRATPAPSAPAAASATSPSPAPSSGNGASTAASPTQPIQLSDLQSILATMNVPAGPAGGQQVDLASVLTPEIMAPILANADVQERLLPYLPSGESLPQTADEIQNTLTSPQFAAALGMFSAALASGQLGPLMCQFGLPAEAVEAANKGDVEAFAKAMQNNAKPEQKEGDTKDKKDEEEDMSLD", "modifications": "FLAG tag"}}, "key": {"Rpn13-Uch37 interaction": {"test_system": "Rpn13-Uch37 interaction", "settings": "ref VanderLinden et al., 2015; cited from earlier work"}, "Uch37": {"target": "T1, Uch37 (Homo sapiens, UniProt Q9Y5K5)", "T1 sequence (Q9Y5K5 1-329)": "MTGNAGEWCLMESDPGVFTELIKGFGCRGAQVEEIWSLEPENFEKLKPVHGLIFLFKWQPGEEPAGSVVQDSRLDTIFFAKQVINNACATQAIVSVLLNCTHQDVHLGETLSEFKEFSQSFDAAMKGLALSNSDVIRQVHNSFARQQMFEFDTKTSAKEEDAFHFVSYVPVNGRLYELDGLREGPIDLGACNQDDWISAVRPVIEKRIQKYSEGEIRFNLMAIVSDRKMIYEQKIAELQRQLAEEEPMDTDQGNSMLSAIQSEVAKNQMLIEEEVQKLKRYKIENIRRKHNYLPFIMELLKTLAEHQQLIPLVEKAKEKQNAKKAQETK", "settings": "ref VanderLinden et al., 2015; cited from earlier work"}, "SK-MEL-5 cells": {"test_system": "SK-MEL-5 cells", "format": "cell-based, Homo sapiens", "settings": "endogenous Rpn13 depleted by UTR siRNA; Fig. 6E", "method_in_brief": "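SK-MEL-5 endogenous Rpn13 was depleted with UTR-targeting siRNA (50 nM) for 24 h. Cells at 70–80% confluency were then transfected with 2 μg wild-type or Q337A/Q338A FLAG-Rpn13 plasmid (Omnifect) per 6-well. Test compound was given at graded concentrations for 24 h. CellTiter-Glo 2.0 luminescence was normalized to vehicle, in technical triplicate and biological duplicate, with SD reported.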"}}}
{"molecule": "B1", "values": [{"measurement": "effect of mutations on physical interaction with Uch37", "setting": "Rpn13-Uch37 interaction", "result": "the mutations do not affect the physical interaction of the two proteins"}, {"measurement": "stimulation of Uch37 relative to wild-type Rpn13", "setting": "Uch37", "result": "about 30%"}, {"measurement": "viability upon expression of Rpn13 double mutant", "setting": "SK-MEL-5 cells", "result": "no significant effect on viability"}]}
